The list is not random: actives were taken first. Their share in the collection is about 4.6%.
Arr AP2 block = blocks beta-arrestin peptide binding to AP2 adaptin; FITC-arrestin peptide / GST-AP2 beads, flow cytometry; AP2 beta2 appendage carries R879A mutation; inhibition, % at 10 µM; hit rate 0.31% among 340,000; AID 504490;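 active means inhibition above a set limit, near 3 SD of compounds lacking own fluorescence, cut at about 54% in these data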
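System: GST-AP2 R879A glutathione beads; medium: PBS, Tween 20 0.05%, BSA 0.1%; reagent: fluorescein-tagged arrestin peptide at 50 nM final; schedule: pre-incubation 12 min, peptide binding 1 h, room temperature; detection: flow cytometry, FL1 (488/535 nm); read-out: inhibition as reduced fluorescein signal on beads, percent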
ALR H2O2 inh = blocks human ALR sulfhydryl oxidase activity; purified ALR, DTT oxidation, H2O2 HRP-luminol luminescence; AID 485317; inhibition, % (no concentration beside the values); P55789; hit rate 3.8% among 290,000;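 active means mean replicate inhibition above about 79%, with every replicate also reaching it, limit read from the data; inconclusive means only one of the two criteria met; inactive means mean below limit and not every replicate reaching it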
NALP1 inh = NALP1 inhibition; inhibition, % at 10 µM; hit rate 0.61% among 280,000; AID 2071; S. cerevisiae NALP1/ASC/caspase-1 growth, X-gal OD620, 72 h; in the data active means inhibition mostly above about 24%, no sharp cut-off; inactive means mostly below about 32%
PolyA inhibitor = inhibitors of polyadenylation in S. cerevisiae; S. cerevisiae SKY197-pL101 polyadenylation reporter, beta-gal luminescence; efflux-impaired pdr1/pdr3 knockout yeast; score 100 = 6 SD above DMSO; activity score, % at 12 µM; hit rate 0.02% among 300,000;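 active means lowest replicate activity score at least 50, where 100 means six control SD above control mean; inconclusive means lowest score under 50 but half or more replicates reach 50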;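 further: yeast exposed to compound for 9 h at 30 °C; higher score means more reporter readthrough which indicates perturbed polyadenylation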
NALP3 yeast inh = blocks the NALP3 inflammasome reconstituted in yeast; Yeast reconstituted NLRP3/ASC/caspase-1, beta-gal luminescence, 24 h; inhibition, % at 10 µM; hit rate 0.39% among 330,000; AID 2825;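 active means inhibition of 50% or more; inactive means inhibition below 50%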
Pemphigus Ab inh = inhibitors of pemphigus antibody binding to human desmoglein-3 | P32926 | DSG3-coupled beads, scFv-anti-DSG3-GFP binding, flow cytometry; active compounds read low | binding (percent of control), % at 10 µM | hit rate 0.48% among 310,000;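 active means binding more than 3 SD below its plate's average and above zero; inconclusive means below that plate limit but binding exactly zero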;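 further: hits lower antibody fragment binding to DSG3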
A number is an active result; i = inactive; ? = inconclusive; nt = not tested or not shown.

SMILES | Arr AP2 block | ALR H2O2 inh | NALP1 inh | PolyA inhibitor | NALP3 yeast inh | Pemphigus Ab inh
O=C(O)CN1CCc2ccccc2C1 | i | i | 32 | i | i | i
Cc1cc(-c2nc3ncccc3o2)ccc1NC(=S)NC(=O)C(C)C | i | i | i | i | i | 54
CCCCCCn1c(=O)n2n(c1=O)[C@@H]1CN(S(=O)(=O)c3ccc(C)cc3)C[C@]1(O)[C@@H](OC(=O)Nc1c(C)noc1C)C2 | nt | nt | nt | nt | nt | i
Oc1ccc(/C=N/NC(=S)N2CCOCC2)cc1 | i | 99 | i | i | i | i
CCC(C)NC(=O)Nc1ccc(Br)cc1 (stereo not given) | i | i | i | i | i | i
CC(=O)Nc1cccc(N2C(=O)CCC2=O)c1 | i | i | i | i | i | nt
COc1ccc(N=Cc2nc(-c3ccco3)oc2O)cc1 | i | 91.5 | i | i | i | nt
Cc1ccc(S(=O)(=O)NC(=O)c2cc(C)n(-c3ccc(N(C)C)cc3)c2C)cc1 | i | 94.9 | i | i | i | i
Nc1ncnc2c(C3OC(CO)C(O)C3O)c[nH]c12 (stereo not given) | i | nt | nt | nt | nt | i
COc1ccc(NC(=O)c2ccco2)cc1NC(=O)c1cccc(F)c1 | i | nt | i | i | i | nt
COc1cc(/C=C(\C#N)C(=O)c2ccc(O)c(O)c2)cc(I)c1O | i | 99 | nt | nt | i | i
S=c1nc(-c2ccccc2Br)[nH][nH]1 | i | 99 | i | i | i | i
CC1CCCN(C(=O)N2c3ccccc3Sc3ccccc32)C1 (stereo not given) | i | i | i | i | i | i
Cc1ccc(-n2ncc3c2CC(C)(C)CC3NC(=O)CCc2cccnc2)cc1 (stereo not given) | i | i | i | i | i | i
COc1cccc(C(C(=O)NCC2CCCO2)N(C(=O)Cn2nnc3ccccc32)c2ccc(NC(C)=O)cc2)c1 (stereo not given) | i | i | i | i | i | i
COc1cc(C)ccc1OCc1cc(C(=O)N2CCC(c3ccc(F)cc3)C2)no1 (stereo not given) | i | i | i | i | i | i
N#Cc1cccc(NC(=O)CSc2nnc(C3CC3)n2C2CC2)c1 | i | i | nt | nt | i | i
Cc1nn(C)c(C(=O)Nc2ccc(S(=O)(=O)NC34CC5CC(CC(C5)C3)C4)cc2)c1Br | i | i | i | i | i | 17
CC(C)Cc1nnc(NC(=O)CCC(=O)NC2CC2)s1 | i | i | 38 | i | i | i
Cc1ccc(/C=C2/C(=N)N3N=C(CC(=O)N4CCCC4)SC3=NC2=O)cc1 | i | 97 | i | i | nt | i
O=C(CSc1nc2ccccc2c(=O)n1CC1CCCO1)NCCc1ccccc1 (stereo not given) | i | i | i | i | i | i
CCOc1ccc(N2CSC(=S)N(c3ccc(OCC)cc3)C2)cc1 | i | i | i | i | i | 76
CC(=O)c1ccc(OC(C)C(=O)NCC2(N3CCOCC3)CCCCC2)cc1 (stereo not given) | i | i | nt | nt | i | i
CC(=O)c1c(C)[nH]c(C(=O)OCC(=O)c2ccc(C)s2)c1C | i | i | nt | nt | i | i
CCCN(C(=O)COC(=O)c1nc2nc(C)cc(C)n2n1)C1CCS(=O)(=O)C1 (stereo not given) | i | nt | nt | nt | i | i
SMILES | Arr AP2 block | ALR H2O2 inh | NALP1 inh | PolyA inhibitor | NALP3 yeast inh | Pemphigus Ab inh
Cc1[nH]n(-c2nc(-c3cccc([N+](=O)[O-])c3)cs2)c(=O)c1C | i | 97 | i | i | i | i
Nc1cccc(-c2nc3ccccc3s2)c1 | i | 98.6 | i | i | i | i
O=C(Nc1ccccc1C(=O)N/N=C/c1ccc(F)cc1)c1ccccc1Br | i | nt | i | i | i | i
CC1=C(C(=O)OCCC(C)C)C(c2ccc3c(c2)OCO3)NC(=O)N1 (stereo not given) | i | i | i | i | i | i
Cc1nnsc1-c1nnc(SCC(=O)c2ccccc2)n1C1CC1 | i | 84 | i | i | i | i
COc1ccc(Br)cc1S(=O)(=O)NCc1ccccn1 | i | i | i | i | i | i
Brc1ccccc1OCCNCc1ccccc1 | i | i | i | i | i | i

Screening data (PubChem)
